The record followed here is ChEMBL document CHEMBL4706601, “The endocannabinoid system dual-target ligand N-cycloheptyl-1,2-dihydro-5-bromo-1-(4-fluorobenzyl)-6-methyl-2-oxo-pyridine-3-carboxamide improves disease severity in a mouse model of multiple sclerosis” (Eur J Med Chem, 2020).

For orientation: EC50 means the midpoint of the concentration-response curve. A higher EC50 goes with weaker potency. Usually Emax stands for the size of the effect at its maximum, as opposed to the concentration needed.

The source made the active and inactive calls. The calls are words filed in the database; no cut-off is given here.

In experiment [1] the target is T1, Cannabinoid receptor 2 (Homo sapiens, UniProt P34972). The experiment is described as follows: Agonist activity at human CB2R expressed in CHO cell membranes after 90 mins by [35S]GTPgammaS assay. Type of experiment: functional, Membrane. Summed up:
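In-house CHO membranes expressing hCB1 or hCB2 (10 µg) in 50 mM Tris-HCl, 3 mM MgCl2, 0.2 mM EDTA, 100 mM NaCl, 0.5% fatty-acid-free BSA, pH 7.4, with 10 μM GDP and 0.1 nM [35S]GTPγS. Incubated 90 min at 30 °C; antagonist pre-incubated 30 min. Nonspecific binding with 10 μM GTPγS; bound label by filtration and counting; ≥3 experiments in triplicate.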

Experiment [2] addresses Cannabinoid receptor 2 (Mus musculus) (UniProt P47936). Put plainly: Agonist activity at CB2R in LPS induced mouse BV2 cells assessed as increase in IL-10 secretion at 10 uM preincubated with CB2R antagonist, SR144528 for 15 mins followed by compound additon for 30 mins after LPS stimulation for 4 hrs by ELISA. In kind it is cell-based. As to conditions: BV-2, time 270.0 min. Summed up:
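BV-2 murine microglia grown in high-glucose DMEM with 10% FBS. Treatments in FBS-free medium: test agonist 10 μM for 30 min, then LPS 5 μg/ml for 4 h; SR144528 10 μM given 15 min before agonist. DMSO ≤0.1% final. Medium spun 10 min at 1000×g; IL-1β, IL-6, IL-10 quantified by ELISA; three independent experiments in duplicate.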
(In general: ELISA stands for enzyme-linked immunosorbent assay.)

Experiment [3] has as its target Cannabinoid receptor 1 (Rattus norvegicus) (UniProt P20272). The experiment is described as follows: Agonist activity at CB1R in Sprague-Dawley rat hippocampal synaptosomes assessed as inhibition of 4-AP evoked glutamate release at 10 uM preincubated for 8 mins followed by 4-AP addition by HPLC analysis. In kind it is subcellular. Conditions: Hippocampus, filed as agonist. The gist of the method:
(§1)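 Rat (male Sprague Dawley, 200-250 g) hippocampal synaptosomes from Percoll gradient, superfused at 37 °C (0.5 ml/min); 4-AP 600 μM for 2 min. Compounds and antagonists (SR141716A, SR144528, 1 μM) added 8 min before 4-AP and kept during it; basal effects tested by 2-min exposure alone. Endogenous glutamate by HPLC as pmol/mg protein; overflow = stimulated minus basal in control chambers; n = 3–9, triplicate.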

The target is the same in experiment [4]. Put plainly: Agonist activity at CB1R in Sprague-Dawley rat hippocampal synaptosomes assessed as inhibition of 4-AP evoked glutamate release at 10 uM preincubated for 8 mins followed by 4-AP addition in presence of 1 uM CB2R antagonist, SR144528 by HPLC analysis. Conditions: Hippocampus, filed as agonist. Type of experiment: subcellular. The gist of the method:
as §1

For the next experiment, the species on record is Homo sapiens. Put plainly: Selectivity index, ratio of Ki for human CB1R expressed in CHO cell membranes to Ki for human CB2R expressed in CHO cell membranes. In kind it is cell-based.
Experiment [5] has as its target T1, Cannabinoid receptor 2. The experiment is described as follows: Competitive antagonist activity at human CB2R expressed in CHO cell membranes assessed as N-cycloheptyl-1,2-dihydro-5-bromo-1-(4-fluoro benzyl)-6-methyl-2-oxo-pyridine-3-carboxamide Emax at 100 nM preincubated with compound for 30 mins followed by GTPgammaS addition and measured after 90 mins by [35S]GTPgammaS assay (reference value: 210%). Type of experiment: functional. As to conditions: Membrane, filed as antagonist, time 120.0 min. For orientation: GTPγS resists hydrolysis and so accumulates on activated G proteins.

Experiment [6] concerns the target T1, Cannabinoid receptor 2. Put plainly: Non-competitive antagonist activity at human CB2R expressed in CHO cell membranes assessed as N-cycloheptyl-1,2-dihydro-1-(4-fluorobenzyl)-6-methyl-2-oxo-5-phenyl-pyridine-3-carboxamide Emax at 100 nM preincubated with compound for 30 mins followed by GTPgammaS addition and measured after 90 mins by [35S]GTPgammaS assay (reference value: -49.9%). Type of experiment: functional. Conditions: Membrane, filed as antagonist, time 120.0 min. Summed up:
(§2)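 hCB2 membranes from stably transfected CHO cells (10 µg) pre-incubated 30 min with antagonist, then an inverse-agonist concentration series added. Buffer: 50 mM Tris-HCl, 3 mM MgCl2, 0.2 mM EDTA, 100 mM NaCl, 0.5% fatty-acid-free BSA, pH 7.4, with 10 µM GDP and 0.1 nM [35S]GTPγS. Incubated 90 min at 30 °C, then filtered. Non-specific binding measured with 10 µM GTPγS. Emax given with 95% CI; at least 3 experiments, each in triplicate.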

Experiment [7] concerns the target T1, Cannabinoid receptor 2. The experiment is described as follows: Non-competitive antagonist activity at human CB2R expressed in CHO cell membranes assessed as N-cycloheptyl-1,2-dihydro-1-(4-fluorobenzyl)-6-methyl-2-oxo-5-phenyl-pyridine-3-carboxamide Emax at 300 nM preincubated with compound for 30 mins followed by GTPgammaS addition and measured after 90 mins by [35S]GTPgammaS assay (reference value: -49.9%). Type of experiment: functional. Conditions: Membrane, filed as antagonist, time 120.0 min. Summed up:
as §2

T1 sequence (P34972 whole entry): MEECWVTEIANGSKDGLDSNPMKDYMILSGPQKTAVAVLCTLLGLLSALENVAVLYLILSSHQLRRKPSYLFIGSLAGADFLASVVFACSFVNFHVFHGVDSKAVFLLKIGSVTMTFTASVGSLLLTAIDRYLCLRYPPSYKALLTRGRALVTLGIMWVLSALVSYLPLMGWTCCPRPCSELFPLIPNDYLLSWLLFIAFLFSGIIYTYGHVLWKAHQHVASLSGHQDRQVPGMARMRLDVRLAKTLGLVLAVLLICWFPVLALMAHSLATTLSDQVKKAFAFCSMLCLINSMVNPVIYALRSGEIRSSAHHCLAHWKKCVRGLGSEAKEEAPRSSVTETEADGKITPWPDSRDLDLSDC
Sequence of Cannabinoid receptor 1 (Rattus norvegicus) (P20272 whole entry, the tested form may be a part): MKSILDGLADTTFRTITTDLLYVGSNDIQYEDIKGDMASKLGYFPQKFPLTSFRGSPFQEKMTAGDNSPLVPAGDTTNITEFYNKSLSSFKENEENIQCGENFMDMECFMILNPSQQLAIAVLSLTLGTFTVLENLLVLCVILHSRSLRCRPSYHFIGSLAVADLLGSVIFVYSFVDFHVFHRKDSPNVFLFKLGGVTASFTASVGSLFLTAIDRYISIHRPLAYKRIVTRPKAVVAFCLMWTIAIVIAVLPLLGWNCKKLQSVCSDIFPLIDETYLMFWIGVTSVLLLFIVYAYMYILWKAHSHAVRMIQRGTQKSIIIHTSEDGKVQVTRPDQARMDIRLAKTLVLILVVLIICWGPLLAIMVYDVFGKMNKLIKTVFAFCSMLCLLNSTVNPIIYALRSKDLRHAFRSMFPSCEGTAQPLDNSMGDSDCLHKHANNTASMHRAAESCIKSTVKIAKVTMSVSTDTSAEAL
Sequence of Cannabinoid receptor 2 (Mus musculus) (P47936 whole entry): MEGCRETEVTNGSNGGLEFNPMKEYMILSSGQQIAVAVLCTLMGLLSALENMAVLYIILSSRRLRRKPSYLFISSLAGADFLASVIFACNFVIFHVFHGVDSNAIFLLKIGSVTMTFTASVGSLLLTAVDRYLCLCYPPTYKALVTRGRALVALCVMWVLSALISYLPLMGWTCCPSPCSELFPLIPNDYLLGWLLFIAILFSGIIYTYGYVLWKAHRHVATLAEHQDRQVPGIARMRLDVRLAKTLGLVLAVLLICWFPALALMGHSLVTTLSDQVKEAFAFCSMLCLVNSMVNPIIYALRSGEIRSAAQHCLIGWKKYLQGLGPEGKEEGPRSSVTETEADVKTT

For the compound `Cc1c(Br)cc(C(=O)NC2CCCCCC2)c(=O)n1Cc1ccc(F)cc1`, the EC50 at Cannabinoid receptor 2 [1] came to 11.6 nM. Further, the outcome in experiment [2] was inactive. Also, the outcome in experiment [3] and in experiment [4] was Active.
On to `COc1ccc(-c2cc(C(=O)NC3CCCCCC3)c(=O)n(Cc3ccc(F)cc3)c2C)cc1`, for which the Ratio Ki in the experiment filed under Homo sapiens worked out at 0.37. Besides, the Emax on Cannabinoid receptor 2 [5] is 219%; on Cannabinoid receptor 2 [6], -36.3%; at Cannabinoid receptor 2 [7], -28.6%.
